The values below come from paper PMC6432629 (The Prostate, 2016).

The target of one series is T1, FAP (Homo sapiens, UniProt Q12884).
T1 sequence (Q12884 27-760 limits assumed): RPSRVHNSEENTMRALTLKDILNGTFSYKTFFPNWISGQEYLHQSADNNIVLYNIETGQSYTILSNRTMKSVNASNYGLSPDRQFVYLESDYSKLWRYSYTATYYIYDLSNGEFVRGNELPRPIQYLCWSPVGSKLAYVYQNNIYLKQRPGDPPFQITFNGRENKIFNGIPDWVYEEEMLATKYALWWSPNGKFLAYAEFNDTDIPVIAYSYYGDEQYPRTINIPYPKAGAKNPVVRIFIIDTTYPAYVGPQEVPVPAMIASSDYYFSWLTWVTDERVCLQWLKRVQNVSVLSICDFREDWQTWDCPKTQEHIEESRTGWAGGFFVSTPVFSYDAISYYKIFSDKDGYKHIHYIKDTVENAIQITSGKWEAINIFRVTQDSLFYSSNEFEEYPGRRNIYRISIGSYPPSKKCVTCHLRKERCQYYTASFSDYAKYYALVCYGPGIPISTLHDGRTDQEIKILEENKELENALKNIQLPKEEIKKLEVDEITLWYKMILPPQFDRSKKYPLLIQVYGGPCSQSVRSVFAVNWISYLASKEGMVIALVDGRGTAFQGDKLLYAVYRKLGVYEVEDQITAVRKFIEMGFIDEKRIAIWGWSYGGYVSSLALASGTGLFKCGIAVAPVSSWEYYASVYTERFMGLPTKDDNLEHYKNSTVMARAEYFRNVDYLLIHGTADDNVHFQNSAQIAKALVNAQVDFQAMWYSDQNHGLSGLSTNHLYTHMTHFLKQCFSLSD
As to the kind of experiment: FAP-mediated hydrolysis of prodrugs ex vivo. Format: in vitro ADME. As to conditions: 37°C.

In series [1] the target is DPPIV (human recombinant CD26) (Homo sapiens, UniProt P27487). In words: DPPIV-mediated hydrolysis of prodrugs ex vivo. In kind it is in vitro ADME. As to conditions: 10 at 500 μM (Fig. 3 legend: 200 μM), DPPIV 30 nM, 37°C, 2 hr.
DPPIV (human recombinant CD26), sequence (P27487 whole entry): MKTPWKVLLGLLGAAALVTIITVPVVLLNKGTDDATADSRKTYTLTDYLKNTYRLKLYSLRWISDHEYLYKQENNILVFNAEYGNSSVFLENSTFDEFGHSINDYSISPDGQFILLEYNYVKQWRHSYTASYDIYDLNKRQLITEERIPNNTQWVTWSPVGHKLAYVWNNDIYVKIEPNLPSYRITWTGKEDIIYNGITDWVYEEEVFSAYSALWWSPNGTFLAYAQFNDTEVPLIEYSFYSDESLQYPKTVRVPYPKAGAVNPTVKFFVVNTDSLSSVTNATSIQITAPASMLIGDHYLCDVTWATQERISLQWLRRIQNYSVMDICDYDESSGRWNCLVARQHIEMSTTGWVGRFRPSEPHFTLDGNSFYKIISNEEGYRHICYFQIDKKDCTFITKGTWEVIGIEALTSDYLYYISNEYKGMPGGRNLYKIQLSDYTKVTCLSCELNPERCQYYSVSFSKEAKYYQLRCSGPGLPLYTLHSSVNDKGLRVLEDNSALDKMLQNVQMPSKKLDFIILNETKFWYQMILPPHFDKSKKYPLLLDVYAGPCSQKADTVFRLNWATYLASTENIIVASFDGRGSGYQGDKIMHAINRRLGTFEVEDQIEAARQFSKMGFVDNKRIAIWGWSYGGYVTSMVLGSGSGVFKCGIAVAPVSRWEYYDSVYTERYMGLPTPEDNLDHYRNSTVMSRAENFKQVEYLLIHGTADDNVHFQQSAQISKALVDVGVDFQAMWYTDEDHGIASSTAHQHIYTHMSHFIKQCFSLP
The nature of series [2]: Hydrolysis of prodrugs in media with 10% FBS. In kind it is in vitro ADME, bovine. As to conditions: 37°C.
Series [3] is described as follows: Stability in serum free media. Particulars: 37°C, 72 hr incubation. In kind it is in vitro ADME.
A further series has as its system PC3. As to the kind of experiment: MTT cell proliferation. As to conditions: for cytotoxicity / IC50 compared with emetine, PC3 (in words): media with 10% FBS.
For a further series, the system named is LNCaP. In words: MTT cell proliferation. Particulars: for cytotoxicity / IC50 compared with emetine, LNCaP (in words): media with 10% FBS.
A further series deals with MCF-7. As to the kind of experiment: MTT cell proliferation. Particulars: for cytotoxicity / IC50 compared with emetine, MCF-7 (in words): media with 10% FBS; for IC50: read-out: IC50 (nM) MCF-7.
A further series relates to PrEC cells. In words: Cytotoxicity in normal prostatic epithelial cells in serum free media. As to conditions: for cytotoxicity to PrEC at 100 nM and 1,000 nM (in words): keratinocyte serum free media, no FAP or DPPIV; for IC50: read-out: calculated IC50 in the PrEC cell lines.
A further series deals with MDA-MB-231. As to the kind of experiment: MTT cell proliferation. Format: cell-based, human. As to conditions: 3-day exposure, media with 10% FBS.
A further series relates to FAP and DPPIV. In words: Tandem hydrolysis by mixture of purified FAP and DPPIV. In kind it is in vitro ADME. As to conditions: FAP 300 nM + DPPIV 30 nM, 37°C, HPLC and MS. The method, boiled down:
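FAP expressed in Schneider S2 cells (induced with 500 μM CuSO4) and purified from supernatant on Ni-NTA; DPPIV is human recombinant from sf9 cells. Enzymes (FAP 300 nM, DPPIV 30 nM) in 100 mM Tris, 100 mM NaCl, pH 7.8. Substrate from 10 mM DMSO stock, 250 μM final, 2.5% DMSO. Shaken at 37°C for 24 hr; time-point aliquots quenched in cold acetonitrile, then HPLC and MS.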

The nature of series [4]: Stability of prodrug 11 in human plasma. Format: in vitro ADME. Particulars: human plasma (EDTA), 400 μM, 37°C, 24 hr, methanol precipitation, HPLC and MS. A digest of the protocol:
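Compound from 10 mM DMSO stock was added to EDTA-anticoagulated human plasma, with a PBS control at the same concentration. Incubated at 37°C for 24 hr. At time points, 100 μl aliquots received 200 μl cold methanol, sat on ice 10 min, and were centrifuged at 13,000 rpm for 6 min. Supernatant analysed by HPLC and mass spectrometry.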

Series [5] deals with NCI 60 cancer cell screen. As to conditions: read-out: GI50 in NCI 60 cancer cell screen; no reference given; cited from earlier work.

Each structure is given as a SMILES string. Read-outs that look alike come from different tables or passages of the source. Numbered stars: 1 amine (or outer) side, 2 acyl side, 3 side chain; on linkers, the order of the positions; unused ones are H or OH. Square brackets hold non-standard residues; d marks the D form. Peptide text beside a SMILES is read from it. * marks the point of attachment. Emetine(N2') = CC[C@H]1CN2CCc3cc(OC)c(OC)cc3[C@@H]2C[C@@H]1C[C@@H]1c2cc(OC)c(OC)cc2CCN1*; PABC = O=C(OCc1ccc(N[*:1])cc1)[*:2]

The term IC50 denotes the point on the concentration scale where inhibition reaches its midpoint. Consider `CC[C@H]1CN2CCc3cc(OC)c(OC)cc3[C@@H]2C[C@@H]1C[C@@H]1c2cc(OC)c(OC)cc2CCN1C(=O)OCc1ccc(NC(=O)[C@@H]2CCCN2C(=O)[C@H](C)N)cc1` [Compound 10, Ala-Pro-PABC-Emetine], for which, in the series with FAP (purified recombinant FAP 300 nM, 24 hr), the “% conversion to emetine by FAP, 24 hr” value was determined as 36%. In addition, in series [1], the “% conversion to emetine by purified DPPIV, 2 hr” value was determined as 88%. In addition, the “% conversion to emetine in 10% FBS, 2 hr” value in [2] (10% FBS media, 2 hr) was found to be 10%. Moreover, in series [2] (RPMI media with 10% FBS, 500 μM compound, 1% DMSO, 24 hr, HPLC and MS), the “% emetine released, 10% FBS” value is 78%. In addition, the “stability in serum free media” value in [3] was “completely stable”. Further, the “cytotoxicity / IC50 compared with emetine, PC3 (in words)” value in the series on PC3 (3-day exposure) was “cytotoxicity comparable to that of emetine”. Moreover, the half-inhibitory concentration (IC50) in the series on PC3 (read-out: IC50 (nM) PC3, Table II, 3-day exposure, media containing 10% FBS, MTT) came to 37.2 ± 1.6 nM; in the series with LNCaP (read-out: IC50 (nM) LNCaP, Table II, 3-day exposure, media containing 10% FBS, MTT) it was 38.2 ± 1 nM; with MCF-7 (Table II, 3-day exposure, media containing 10% FBS, MTT) it was 38.4 ± 1.2 nM. In addition, the “cytotoxicity / IC50 compared with emetine, LNCaP (in words)” value in the series on LNCaP (3-day exposure) is on record as “cytotoxicity comparable to that of emetine”. Further, the “cytotoxicity / IC50 compared with emetine, MCF-7 (in words)” value in the series on MCF-7 (3-day exposure) is listed as “cytotoxicity comparable to that of emetine”. Further, the “cytotoxicity to PrEC (in words)” value with PrEC cells (100 nM, 1-3 days exposure, serum free media lacking FAP and DPPIV) is recorded as “no observable cytotoxicity”.
Consider `CC[C@H]1CN2CCc3cc(OC)c(OC)cc3[C@@H]2C[C@@H]1C[C@@H]1c2cc(OC)c(OC)cc2CCN1C(=O)OCc1ccc(NC(=O)[C@@H]2CCCN2C(=O)[C@H](C)NC(=O)[C@@H]2CCCN2C(=O)CNC(=O)[C@H](C)NC(=O)[C@@H]2CCCN2C(=O)CNC(=O)[C@H](CO)NC(=O)[C@H](C)NC(C)=O)cc1` [Compound 11] (Ac-ASGPAGPAP[PABC]-{Emetine(N2')}), for which the “IC50 compared with emetine, MDA-MB-231 (in words)” value with MDA-MB-231 was “identical to that for emetine”. Moreover, the “cleavage by recombinant purified FAP (in words)” value with FAP (purified FAP 300 nM, up to 24 hr) is given as “progressively cleaved to the intermediate (precursor) 10”. Also, in the series on FAP and DPPIV (2 hr), the “% emetine formed from 11, 2 hr” value is listed as 22% and the “% precursor 10 formed from 11, 2 hr” value is listed as 56%. In the series on FAP and DPPIV (4 hr), the “% emetine formed from 11, 4 hr” value stood at 36% and the “% precursor 10 formed from 11, 4 hr” value turned out to be 58%. Also, the “% precursor 10 in solution, 24 hr” value in the series with FAP and DPPIV (24 hr) was determined as 25%. Also, the “precursor 10 or emetine detected after incubation in human plasma” value in [4] is recorded as “No detectable amount”. For the same compound, the “cytotoxicity / IC50 compared with emetine, PC3 (in words)” value with PC3 (3-day exposure) is reported as “identical to that for emetine”. In addition, in the series with LNCaP (3-day exposure), the “cytotoxicity / IC50 compared with emetine, LNCaP (in words)” value was “identical to that for emetine”. Also, the “cytotoxicity / IC50 compared with emetine, MCF-7 (in words)” value in the series with MCF-7 (3-day exposure) was “identical to that for emetine”. Moreover, the “cytotoxicity to PrEC at 100 nM and 1,000 nM (in words)” value in the series with PrEC cells (3-day exposure) is listed as “not cytotoxic”. Moreover, the IC50 in the series on PrEC cells (3-day exposure, expanded dose range, serum free media, absence of FAP and DPPIV) was 7.73 µM. Further, the “fold less cytotoxic than emetine in PrEC” value in the series on PrEC cells (serum free media, absence of FAP and DPPIV) is given as “more than 200 fold”.
As a reminder, the GI50 is the concentration at which growth is held to half of that of the control. In the case of `CC[C@H]1CN2CCc3cc(OC)c(OC)cc3[C@@H]2C[C@@H]1C[C@H]1NCCc2cc(OC)c(OC)cc21` [Emetine, emetine], in series [5], the 50% growth inhibitory concentration (GI50) was 0.027 µM. Moreover, the IC50 in the series with PC3 (Homo sapiens, PC-3, 120 h, read-out: PC3 [IC50 (nM)]) is 29.4 ± 3.2 nM; with LNCaP (Homo sapiens, LNCaP, 120 h, read-out: LNCaP [IC50 (nM)]), 31.6 ± 2.4 nM; with MCF-7 (Homo sapiens, MCF7, 72 h) it was 35.8 ± 1.6 nM; in the series with PrEC cells (Homo sapiens, PrEC, 72 h), 0.0357 µM. Besides, the “percentage of viable cells relative to control, day 1” value with PrEC cells (100 nM, PrEC in serum free media lacking FAP and DPPIV, day 1) is recorded as 80%. The “percentage of viable cells relative to control, day 2” value with PrEC cells (100 nM, PrEC in serum free media lacking FAP and DPPIV, day 2) was 50%. Further, the “percentage of viable cells relative to control, day 3” value with PrEC cells (100 nM, PrEC in serum free media lacking FAP and DPPIV, day 3) worked out at 10%. In addition, the “cytotoxicity to PrEC at 100 nM and 1,000 nM (in words)” value with PrEC cells (3-day exposure) is on record as “highly cytotoxic”.
